Hits are enriched below; roughly 1.8% of the tested compounds scored in any of these assays.
M5 PAM – human M5 muscarinic receptor positive allosteric modulators, primary screen, CHO-K1 cells, Fluo-8 calcium fluorescence. Muscarinic acetylcholine receptor M5 (Homo sapiens), P08912. CHO-K1 hM5, ACh EC20 PAM; 0% = ACh EC20, 100% = ACh EC100. activation, % at 3 µM. 0.3% of 360,000 active;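 active means activation above the run cutoff, the mean activation of all test compounds plus 3 SD, cut at about 18% in these data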
Target sequence (P08912 whole entry, looked up): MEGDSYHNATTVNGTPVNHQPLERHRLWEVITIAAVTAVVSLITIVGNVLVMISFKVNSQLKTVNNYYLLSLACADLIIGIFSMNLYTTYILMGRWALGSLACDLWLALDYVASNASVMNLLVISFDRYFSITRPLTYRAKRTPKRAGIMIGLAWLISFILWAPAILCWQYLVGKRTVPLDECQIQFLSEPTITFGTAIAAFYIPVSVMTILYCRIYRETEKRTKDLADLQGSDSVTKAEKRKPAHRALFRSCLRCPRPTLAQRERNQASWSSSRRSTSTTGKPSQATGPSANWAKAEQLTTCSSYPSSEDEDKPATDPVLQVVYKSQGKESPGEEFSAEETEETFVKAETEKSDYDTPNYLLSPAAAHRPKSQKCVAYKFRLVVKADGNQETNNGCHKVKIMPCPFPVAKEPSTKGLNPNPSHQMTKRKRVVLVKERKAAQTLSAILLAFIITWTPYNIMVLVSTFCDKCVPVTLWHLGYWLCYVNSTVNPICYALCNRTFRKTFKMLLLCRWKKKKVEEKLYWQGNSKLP
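System: CHO-K1 cell line with stable human muscarinic M5 receptor expression | Also added: EC20 acetylcholine as agonist stimulus | Compound: One concentration, 3 µM final (nominal) | Timing: Fluo-8 loading 80 min at 37 °C plus 30 min room temperature | Measured by: Fluo-8 calcium dye fluorescence, kinetic read | Read-out basis: % activation, ACh-normalized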
M5 antag – human M5 muscarinic receptor antagonists, primary screen, CHO cells, Fluo-8 calcium fluorescence; CHO-hM5 cells, ACh EC80; inhibition, % at 3 µM; 0.59% of 360,000 active;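 active means inhibition above a per-plate cutoff, the mean of that plate's test compounds plus 3 SD, cut at about 27% in these data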;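 further: 0% = acetylcholine EC80 with DMSO and 100% = DMSO without agonist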
CHRM4 PAM – human M4 muscarinic receptor positive allosteric modulators, primary screen, CHO-K1 cells, Fluo-8 calcium fluorescence. AID 624126, 2012. activation, % at 3 µM. 0.4% of 360,000 active. Muscarinic acetylcholine receptor M4 (Homo sapiens), P08173. CHO-K1 hM4/Gqi5, ACh EC20; 0% = ACh EC20, 100% = maximal ACh;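 active means activation above its plate's cutoff, the mean activation of sample wells plus 3 SD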
M4 antag – human M4 muscarinic receptor antagonists, primary screen, CHO cells, Fluo-8 calcium fluorescence | AID 624125, 2012 | Muscarinic acetylcholine receptor M4 (Homo sapiens), P08173 | CHO-hM4 cells, ACh EC80 | 0.73% of 360,000 active | inhibition, % at 3 µM;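 active means inhibition above its plate's cutoff, the mean inhibition of sample wells plus 3 SD, cut at about 27% in these data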;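 further: 0% = acetylcholine EC80 with DMSO and 100% = DMSO without agonist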
M4 ag – human M4 muscarinic receptor agonists, primary screen, CHO-K1 cells, Fluo-8 calcium fluorescence | 0.14% of 360,000 active | AID 624127, 2012 | activation, % at 3 µM | CHO-K1 hM4/Gqi5; vehicle 0%, full acetylcholine response 100%;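 active means activation above the run mean over all test wells plus 3 SD, cut at about 32% in these data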;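 further: peak over basal fluorescence ratio per well then scaled between controls; 0% = DMSO wells and 100% = acetylcholine at EC100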
M5 ag – human M5 muscarinic receptor agonists, primary screen, CHO-K1 cells, Fluo-8 calcium fluorescence; Muscarinic acetylcholine receptor M5 (Homo sapiens), P08912; CHO-K1 hM5 cells; 0% DMSO wells, 100% maximal acetylcholine response; activation, % at 3 µM; 0.19% of 360,000 active;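 active means activation above the run's mean over test compounds plus 3 SD, cut at about 23% in these data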;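 further: signal is peak over basal fluorescence ratio across the kinetic read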
Active calls of the source: *.

SMILES | M5 PAM | M5 antag | CHRM4 PAM | M4 antag | M4 ag | M5 ag
Cc1ccc(S(=O)(=O)n2c(N)nc3ccccc32)cc1 | -37.4 | 76.0* | -17.8 | 86.4* | 3.4 | -22.7
N=c1oc2ccc(Br)cc2cc1C(=O)NC1CCCCCC1 | 9.4 | -13.1 | 7.3 | -11.9 | 0.6 | -0.1
OC(COc1ccccc1)CN1CCN(C(c2ccccc2)c2ccccc2)CC1 (centres undefined) | -31.6 | 17.4 | -12.6 | 16.7 | -1.1 | -24.9
CC(=O)Nc1ccccc1NC(=O)C/C(C)=N/NC(=O)c1ccc([N+](=O)[O-])c(Cl)c1 | 0.7 | -9.0 | 23.7* | -3.0 | 1.0 | 0.9
Cc1cccc(OCc2n(CC(=O)OC3CC(C)CCC3C(C)C)c3ccccc3[n+]2C)c1 (centres undefined) | -19.9 | 40.3* | -16.8 | 39.1* | 2.5 | -9.3
COc1cccc(C(C)(O)c2nc(-c3ccoc3)cs2)c1 (centres undefined) | -2.9 | 3.7 | -1.3 | 4.5 | 2.1 | 1.0
CCOC(=O)c1ccc(N)cc1 | -1.6 | -4.5 | -9.5 | 1.6 | 0.0 | -0.2
CCOC(=O)Cn1nc(C)n(-c2cccc(Cl)c2)c1=O | 18.9* | -5.2 | 23.7 | -11.6 | 2.7 | 5.6
COc1ccc(CN(C)Cc2c(O)ccc3cc(Br)ccc23)cc1OC | 23.4* | -10.0 | 4.3 | -23.7 | 5.4 | 0.6
CC(=O)c1cccc(NC(=O)c2cc(-c3cccs3)on2)c1 | 2.4 | -7.3 | 15.8* | -25.3 | 1.4 | -2.3
COc1cc(NC(=O)C2(C)CCCN2C(=O)C(C)C)cc(OC)c1OC (centres undefined) | -0.2 | 1.2 | 1.1 | 0.2 | 0.7 | -0.7
O=C(CCCCN1CCCCC1)c1ccccc1 | -4.5 | 9.9 | -20.9 | 3.8 | 9.6 | -5.0
CCOC(=O)c1ccc(NC(=O)C2CCCN(S(=O)(=O)c3ccc(F)cc3)C2)cc1 (centres undefined) | -21.8 | 32.3* | -30.7 | 36.8* | 21.8 | 0.0
Cc1cccc(NC(=O)CNC(=O)c2cccc(-n3cccc3)c2)c1C | -4.0 | 2.8 | 1.0 | -8.1 | 1.9 | -3.4
O=C(Nc1ccc(Cl)cc1)Nc1ccccc1NS(=O)(=O)c1cccs1 | -19.5 | 44.2* | -19.3 | 18.6 | 22.8 | 7.2
Cc1csc(NC(=O)CSc2nncc(=O)n2N)n1 | 0.8 | -0.3 | 0.8 | 1.2 | 2.2 | 5.0
COc1ccc(CC(=O)NC(=S)Nc2cccc(C)c2)cc1 | 5.2 | 5.5 | -19.9 | 5.4 | 29.1 | 29.6*
O=c1cc(-c2ccc(OCc3ccccc3)cc2)oc2cc(OCc3ccccc3)cc(OCc3ccccc3)c12 | -5.6 | -0.7 | -5.0 | -1.7 | -0.1 | -2.1
Cc1ccc(C2N3CC4([N+](=O)[O-])CN2CC([N+](=O)[O-])(C3)C4(C)C)cc1 (centres undefined) | -6.1 | 15.4 | 3.4 | -12.4 | 0.8 | -1.3
Cn1c(CCNC(=O)c2cc(COc3ccc(F)c(F)c3)on2)nc2ccccc21 | -0.8 | -0.5 | -3.6 | -3.5 | 7.5 | -1.6
CCc1ccc(NC(=O)C2CCN(S(=O)(=O)c3ccc4[nH]c(=O)ccc4c3)CC2)cc1 | -2.3 | -5.2 | -3.1 | -17.9 | 3.4 | -3.0
CC(C)Cn1c(N)c(C(=O)COC(=O)Cc2cccs2)c(=O)n(C)c1=O | -10.4 | 31.9* | -6.1 | 19.0 | 13.8 | 6.4
CC(C)(C)OC(=O)NCC(=O)NNC(=O)C(C(=O)OCc1ccccc1)c1ccccc1 (centres undefined) | 3.5 | -4.3 | 17.0 | -11.8 | 2.6 | 1.9
COC(=O)c1cccc(NC(=O)Nc2ccc(Cl)c(Cl)c2)c1 | -26.4 | 32.2* | -8.3 | 11.9 | 26.7 | 12.3
O=C1N[C@@H](c2ccccc2)COC(=O)[C@@H](Cc2ccc(F)cc2)C/C=C\C[C@@H]1CC(=O)N(CCO)Cc1ccccc1 | -30.9 | 9.6 | -13.1 | 16.9 | 56.1* | 15.2
SMILES | M5 PAM | M5 antag | CHRM4 PAM | M4 antag | M4 ag | M5 ag
COc1ccc(C(C)NC(=O)Cc2ccc(Br)cc2)cc1 (centres undefined) | -5.9 | 6.4 | -4.2 | -6.9 | 37.3* | -5.8
Cc1cc(C(=O)N2CCN(c3ccc([N+](=O)[O-])cc3)CC2)c(C)o1 | -12.8 | 8.9 | -1.7 | -8.1 | 5.6 | 1.9
N#CC1(c2ccccc2)CCCN1C(=O)c1ccc(Br)cc1 (centres undefined) | -6.2 | 9.3 | -1.7 | 4.3 | -1.1 | -3.5
COc1ccc(S(=O)(=O)N2CCOC23CCN(S(=O)(=O)c2ccc(F)cc2)CC3)cc1 | -1.5 | 1.8 | -5.6 | 29.1* | 0.0 | 1.9
CC(=O)N(C)c1ccc(NC(=O)Nc2ccc(Cl)cc2)cc1 | -29.3 | 28.9* | -14.3 | 26.3 | 26.9 | 7.3
Cc1cccc(CSC(=N)N)c1 | -3.2 | 4.6 | -0.3 | 5.6 | 1.4 | -5.3
CCCCCCCCCCCCCCCC[N+](C)(C)Cc1ccc(F)cc1 | -35.2 | 21.4 | -10.3 | 36.3* | 0.4 | -12.6
CCOC(=O)C1CCCN(C(=S)Nc2ccc(S(=O)(=O)N3CCOCC3)cc2)C1 (centres undefined) | -13.8 | 9.2 | -4.2 | 0.5 | 6.0 | 41.8*
COc1ccc(CCNC(=O)C(=O)N/N=C/c2cccs2)cc1OC | 3.1 | -7.4 | -1.7 | 2.3 | 1.4 | 1.1
CCN(CC)CC#CCOC(c1ccccc1)c1ccccc1 | -32.1 | 21.6 | -24.0 | 30.4* | -1.3 | -13.2
CCn1nnnc1NCc1ccc(N2CCCC2)cc1 | -7.5 | 14.1 | -24.2 | 35.1* | 0.6 | -9.5
CCOc1ccccc1NC(=O)c1nnn(CC(=O)Nc2cc(C)cc(C)c2)c1N | -2.8 | 12.1 | 1.0 | -0.1 | 1.9 | -2.6
CC(NC(=O)/C=C/c1ccccc1)c1ccccc1 (centres undefined) | 0.0 | 1.7 | 8.9 | -9.2 | 3.6 | 30.8*
CCN1CCN(Cc2ccc(NC(=O)c3ccc(C)c(NC(=O)c4ccnnc4)c3)cc2C(F)(F)F)CC1 | 0.5 | -0.3 | 16.6 | -0.1 | 1.8 | 0.6
CN(CCCNC(=O)CCc1cn(C)c2ccccc12)C1CCCCC1 | 2.5 | -0.1 | 2.2 | -8.8 | 1.3 | -5.9
COc1ccc(S(=O)(=O)N2CN3CCN(C3)C2)cc1 | -1.2 | -2.9 | 4.1 | -19.1 | 0.4 | -1.6
Cc1ccc(S(=O)(=O)NCCCN2CCCC2)cc1 | 14.8 | 22.6 | 21.1* | 17.3 | 5.7 | -2.8
Cc1ccc(CCNS(=O)(=O)c2ccc3c(c2)NC(=O)CCS3)cc1 | 1.8 | -14.1 | 4.8 | -7.6 | 7.0 | 2.1

Assay outcomes deposited in PubChem BioAssay by The Scripps Research Institute Molecular Screening Center.
